How the values were obtained:
Mus musculus [1] = species on record: Mus musculus; experiment: (§1) Mutation read through activity at premature termination codon TGA-containing mouse dystrophin gene exon 23 nucleotide sequence expressed in African green monkey COS7 cells assessed as ratio of luciferase activity to beta-galactosidase activity at 200 uM after 48 hrs by dual luciferase reporter gene assay relative to control; format: cell-based
Summary of the method: (§2)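 COS-7 cells carrying a dual-reporter plasmid (β-galactosidase and luciferase genes joined by a TGA-containing stop sequence). Compounds were tested at 200 μM; the dose-dependent series ran 10–200 μM. Activity is reported as a ratio relative to D-MEM control, as mean ± SD, n = 3.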

COS-7 = experiment: Cytotoxicity against African green monkey COS7 cells assessed as reduction in cell viability at 200 uM after 48 hrs by WST1 assay; format: cell-based; conditions: chlorocebus aethiops, cos-7, 48 h
NHDF = experiment: Cytotoxicity against HDF assessed as reduction in cell viability at 200 uM after 48 hrs by WST1 assay; format: cell-based; conditions: human
[2] = Stability in 100 mM phosphate buffer (pH 7.4) assessed as parent compound remaining at 200 uM measured after 6 hrs in absence of esterase by RP-HPLC and high-resolution mass spectrometry method
Mus musculus [3] = experiment: Acute toxicity in B10 mouse assessed as change in body weight at 10 mg/day/20g body weight, sc for 14 days and measured on 1 to 7 and 14 days; format: organism-based; conditions: in vivo, 336 h
Summary of the method: (§3)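 Single subcutaneous injection into the abdominal region of B10 mice at 10 mg day–1 20 g–1 body weight, given only once. Body weight tracked over 2 weeks. Treated group n = 4; saline-injected B10 mice (n = 3) served as controls.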

Mus musculus [4] = experiment: Mutation read through activity in READ mouse on C57/BL6 background expressing premature termination codon TGA-containing mouse dystrophin gene exon 23 nucleotide sequence gene exon 23 assessed as ratio of luciferase activity to beta-galactosidase activity at 1 mg/20g body weight, sc administered daily for 7 days measured post last dose by dual luciferase reporter gene assay relative to control; format: functional
Summary of the method: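 READ mice carry a dual reporter split by a PTC. Subcutaneous injection into the abdominal region at 1 mg in 0.2 mL saline per 20 g body weight, daily for 7 days. Negative control: saline. Positive control: arbekacin. Readthrough reported as mean ± SD.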

Mus musculus [5] = experiment: Acute toxicity in B10 mouse assessed reduction in body weight at 10 mg/day/20g body weight, sc for 14 days and measured on day 1; format: organism-based; conditions: in vivo, 336 h; summary of the method: as §3
Liver carboxylesterase = target: T1, Liver carboxylesterase (Sus scrofa, UniProt Q29550); experiment: Prodrug conversion assessed as porcine liver esterase-mediated TCP-126 formation at 2 mM up to 6 hrs by RP-HPLC method; format: ADME; conditions: pig, isolated protein, 2000 µM, TDE = time-dependent effect
T1 sequence (Q29550 whole entry): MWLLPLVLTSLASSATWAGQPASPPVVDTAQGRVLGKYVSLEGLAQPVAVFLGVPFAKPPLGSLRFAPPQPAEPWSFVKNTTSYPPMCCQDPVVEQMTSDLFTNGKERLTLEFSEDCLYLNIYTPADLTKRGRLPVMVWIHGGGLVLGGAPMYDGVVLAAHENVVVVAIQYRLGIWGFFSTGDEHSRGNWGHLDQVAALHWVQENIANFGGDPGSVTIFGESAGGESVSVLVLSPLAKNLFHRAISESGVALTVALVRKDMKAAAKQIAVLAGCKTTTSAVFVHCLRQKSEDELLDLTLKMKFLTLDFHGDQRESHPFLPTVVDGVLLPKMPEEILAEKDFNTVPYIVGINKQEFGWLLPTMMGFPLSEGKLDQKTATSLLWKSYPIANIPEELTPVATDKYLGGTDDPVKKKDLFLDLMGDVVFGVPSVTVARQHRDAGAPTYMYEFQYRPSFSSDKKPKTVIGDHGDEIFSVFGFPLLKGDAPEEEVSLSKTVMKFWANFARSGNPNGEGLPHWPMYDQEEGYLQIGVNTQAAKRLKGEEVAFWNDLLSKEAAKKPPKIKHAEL
Summary of the method: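 Incubated with porcine liver esterase (110 units/mL) in 100 mM phosphate buffer, pH 7.4, at 37 °C. Reaction mixtures were analysed by RP-HPLC over time for conversion to the parent compound. The new metabolite peak was collected and identified by high-resolution MS.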

Mus musculus [6] = species on record: Mus musculus; experiment: as §1, with “TAA-containing” for “TGA-containing”; format: cell-based
Mus musculus [7] = species on record: Mus musculus; experiment: as §1, with “activity” for “activity at 200 uM”; format: cell-based; summary of the method: as §2
Mus musculus [8] = species on record: Mus musculus; experiment: as §1, with “TAG-containing” for “TGA-containing”; format: cell-based
Mus musculus [9] = species on record: Mus musculus; experiment: as §1, with “control relative to in-frame control containing TGG” for “control”; format: cell-based

CN(CC(=O)O)NC(=O)C[C@H](CCCN)NC(=O)[C@@H](N)Cc1ccccc1
fold change (FC) (Mus musculus [1]): 2.13

CN(CC(=O)O)NC(=O)C[C@H](N)C[C@@H](O)CN
fold change (FC) (Mus musculus [1]): 1.54

CC(C)C[C@H](N)C(=O)N[C@@H](CCCN)CC(=O)NN(C)CC(=O)OCc1cccc(Cl)c1
Activity (COS-7): Non-Toxic | Activity (NHDF): Non-Toxic | fold change (FC) (Mus musculus [1]): 5.37

CN(CC(=O)O)NC(=O)C[C@H](CCCN)NC(=O)[C@@H](N)Cc1ccc(O)cc1
fold change (FC) (Mus musculus [1]): 1.92

CN[C@@H]1[C@@H](O)[C@@H](O[C@H]2[C@H](O)[C@@H](O[C@H]3O[C@H]([C@H](C)O)[C@@H](O)[C@H](O)[C@H]3N)[C@H](N)C[C@@H]2N)OC[C@]1(C)O
Activity (COS-7): Non-Toxic | Activity (NHDF): Non-Toxic | fold change (FC) (Mus musculus [1]): 7.2

CN(CC(=O)O)NC(=O)C[C@H](CCCN)NC(=O)CN
fold change (FC) (Mus musculus [1]): 2.1

CC(C)C[C@H](N)C(=O)N[C@@H](CCCN)CC(=O)NN(C)CC(=O)OCc1ccccc1Br
Activity (COS-7): Non-Toxic | remaining at 6 h, 200 µM [2]: 99% | Activity (Mus musculus [3]): Non-Toxic | fold change (FC) (Mus musculus [4]): 1.59 | Activity (NHDF): Non-Toxic | Activity (Mus musculus [5]): Toxic | Drug metabolism (Liver carboxylesterase): Tde | fold change (FC) (Mus musculus [1]): 8.84 to 8.89 | fold change (FC) (Mus musculus [6]): 1.22 | Activity (Mus musculus [7]): Dose-dependent effect | fold change (FC) (Mus musculus [8]): 2.55 | Activity (Mus musculus [9]): 2.69%

CC(C)C[C@@H](N)C(=O)N[C@@H](CCCN)CC(=O)NN(C)CC(=O)O
fold change (FC) (Mus musculus [1]): 1.3

CC(C)C[C@H](O)C(=O)N[C@@H](CCCN)CC(=O)NN(C)CC(=O)O
fold change (FC) (Mus musculus [1]): 1.33

CC(C)C[C@H](N)C(=O)N[C@@H](CCCN)CC(=O)NN(C)CC(=O)O
Activity (COS-7): Non-Toxic | Activity (NHDF): Non-Toxic | fold change (FC) (Mus musculus [1]): 2.25 to 2.72 | fold change (FC) (Mus musculus [6]): 1.11 | fold change (FC) (Mus musculus [8]): 1.3

CC(C)C[C@H](N)C(=O)N[C@@H](CCCN)CC(=O)NN(C)CC(=O)OCc1ccccc1[N+](=O)[O-]
Activity (COS-7): Non-Toxic | Activity (NHDF): Non-Toxic | fold change (FC) (Mus musculus [1]): 9.15

CC(C)[C@H](N)C(=O)N[C@@H](CCCN)CC(=O)NN(C)CC(=O)O
fold change (FC) (Mus musculus [1]): 1.87

NCC[C@H](O)C(=O)N[C@@H]1C[C@H](N)[C@@H](O[C@H]2O[C@H](CN)CC[C@H]2N)[C@H](O)[C@H]1O[C@H]1O[C@H](CO)[C@@H](O)[C@H](N)[C@H]1O [ARBEKACIN]
fold change (FC) (Mus musculus [4]): 1.94

CC(C)C[C@H](N)C(=O)N[C@@H](CCCN)CC(=O)NN(C)CC(=O)OCc1ccccc1
Activity (COS-7): Non-Toxic | Activity (NHDF): Non-Toxic | fold change (FC) (Mus musculus [1]): 8.92

COc1cccc(COC(=O)CN(C)NC(=O)C[C@H](CCCN)NC(=O)[C@@H](N)CC(C)C)c1
Activity (COS-7): Non-Toxic | Activity (NHDF): Non-Toxic | fold change (FC) (Mus musculus [1]): 5.15

— ChEMBL document CHEMBL4130526, “Structure-Activity Relationship Study of Leucyl-3-epi-deoxynegamycin for Potent Premature Termination Codon Readthrough” (ACS Med Chem Lett, 2017)
